High-throughput results (PubChem BioAssay)
Only a selection was taken, and hits are over-represented in it overall.
Pyk2 oligo antag = antagonists of Pyk2 self-association, primary screen, Q293 cells, FERM NanoBiT luminescence, HTS; Protein-tyrosine kinase 2-beta (Homo sapiens), Q14289; hits give low values; z-score (the deposit names both 25 µM and 10 µM); hit rate 0.83% among 99,000; AID 1347419, 2020;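 active = Z-score of -3 or lower, scaled per plate to the spread of control and sample wells; inactive = z-score above -3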;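 note: negative z-score means lost luminescence so less FERM oligomerization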
Target sequence (Q14289 whole entry, looked up): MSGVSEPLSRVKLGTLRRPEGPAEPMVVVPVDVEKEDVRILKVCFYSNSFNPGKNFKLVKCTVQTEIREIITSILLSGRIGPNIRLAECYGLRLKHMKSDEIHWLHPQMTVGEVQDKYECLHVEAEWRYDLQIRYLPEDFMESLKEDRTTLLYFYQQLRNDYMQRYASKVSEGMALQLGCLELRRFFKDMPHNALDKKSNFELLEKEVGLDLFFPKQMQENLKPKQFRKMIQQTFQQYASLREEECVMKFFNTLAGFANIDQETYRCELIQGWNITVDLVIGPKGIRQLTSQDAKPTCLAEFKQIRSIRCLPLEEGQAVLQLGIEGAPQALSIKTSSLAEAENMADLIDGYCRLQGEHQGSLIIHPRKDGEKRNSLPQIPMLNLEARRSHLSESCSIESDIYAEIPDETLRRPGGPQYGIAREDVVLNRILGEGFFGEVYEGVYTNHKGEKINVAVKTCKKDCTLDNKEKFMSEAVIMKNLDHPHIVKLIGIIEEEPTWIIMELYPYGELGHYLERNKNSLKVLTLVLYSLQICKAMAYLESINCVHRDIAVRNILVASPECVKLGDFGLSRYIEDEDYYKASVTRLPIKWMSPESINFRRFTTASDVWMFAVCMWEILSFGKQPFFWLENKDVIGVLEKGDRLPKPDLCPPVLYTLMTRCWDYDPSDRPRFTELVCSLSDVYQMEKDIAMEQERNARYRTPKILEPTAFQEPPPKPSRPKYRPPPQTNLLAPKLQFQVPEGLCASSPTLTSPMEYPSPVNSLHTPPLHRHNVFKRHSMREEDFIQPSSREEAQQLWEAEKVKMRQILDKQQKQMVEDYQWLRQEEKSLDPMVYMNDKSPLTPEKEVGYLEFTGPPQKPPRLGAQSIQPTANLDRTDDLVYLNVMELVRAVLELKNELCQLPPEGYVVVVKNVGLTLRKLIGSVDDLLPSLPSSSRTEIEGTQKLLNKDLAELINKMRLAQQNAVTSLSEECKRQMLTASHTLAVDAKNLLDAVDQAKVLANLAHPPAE
PTEN del growth = growth suppression of PTEN-null HCT116, primary screen, cell-based, CellTiter-Glo. HCT116 PTEN-null viability, 60 h; hits give low values. hit rate 1.2% among 140,000. AID 827, 2007. viability, % at 10 µM;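 active = viability at or below a set limit, 4 SD under the median of all tested compounds, cut at about 3.7% in these data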;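 note: PTEN knockout HCT116 line with beta catenin targeted HCT116 as companion control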
H69AR growth 86K = proliferation blockers of H69AR lung cancer cells, primary screen, cell-based, human, 86K library | H69AR lung tumor viability, ATP luminescence, 72 h; hits give low values | viability, % at 10 µM | hit rate 6% among 85,000 | AID 598, 2007;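 active = viability at or below 40%; inactive = viability above 40%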;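 note: multidrug resistant small cell line overexpressing MRP-1 efflux transporter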
HUVEC inhibit = inhibitors of HUVEC proliferation, primary screen, cell-based, 384-well; CellTiter-Glo luminescence, 72 h; hits give low values; viability, % at 10 µM (by protocol); hit rate 1.1% among 86,000; AID 648, 2007;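 active = viability at or below 30%; inactive = viability above 30%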
bCat KO growth = primary screen for growth suppressors in beta-catenin knockout HCT116 cells (colon tumor, human). HCT116 beta-catenin knockout viability, CellTiter-Glo, 60 h; hits give low values. viability, % at 10 µM. hit rate 1.5% among 140,000;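 active = viability at or under a set limit, the compound median less 4 SD, cut at about 6% in these data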
Fibroblast inh = antiproliferative effect on LL 47 fibroblasts – human, LL 47 cells, CellTiter-Glo luminescence, primary screen; LL 47 human lung fibroblast viability, ATP luminescence; hits give low values; viability, % at 10 µM; hit rate 1.1% among 85,000; AID 719, 2007;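 active = viability at or below 50% in the single dose screen; inactive = viability above 50%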;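 note: compound exposure lasted 72 h before the ATP readout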
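Material: human LL 47 lung fibroblast cells; quantity: 1,150 cells/well; medium: IMEM plus 15% FBS; doses: 0.1% DMSO in all compound wells; timing: overnight attachment after seeding, then 72 h compound exposure at 37 °C; detection: CellTiter-Glo luminescence; measure: % viability of median cell-only signal; controls: cell-only wells, no compound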
A number is an active result; n = inactive; x = no result shown.

SMILES	Pyk2 oligo antag	PTEN del growth	H69AR growth 86K	HUVEC inhibit	bCat KO growth	Fibroblast inh
O=C1C2CCCN2C(c2cccnc2)N1c1ccc(Cl)c(Cl)c1 (stereo not drawn)	-3.1	n	n	n	n	n
O=c1[nH]c(=O)n(C2CCCCCC2)c(O)c1C=NC1CCN(Cc2ccccc2)CC1	n	n	35	n	n	n
CCc1nc2ccccc2c(=O)n1-c1ccc2ccccc2c1	n	n	31	n	n	n
C=CCn1c(O)c(C(C)=Nc2cc(OC)ccc2OC)c(=O)[nH]c1=O	n	n	n	n	n	n
O=C(c1ccc2c(c1)ncn2C1CCCCCC1)N1CCC2(CC1)OCCO2	n	n	28	n	n	n
CCn1nc(-c2cccs2)nc2c(=O)n(C)c(=O)nc1-2	-3.3	n	x	x	n	x
COc1cc(/C=C(/C)[N+](=O)[O-])ccc1OCc1ccccc1Cl	x	1.2	x	x	1.6	x
O=c1c2ccccc2nc(-c2ccc(-c3ccccc3)cc2)n1-c1ccncc1	n	n	x	x	n	x
CCCCCCn1c(N)c(C(=O)NCCN2CCOCC2)c2nc3ccccc3nc21	n	1.4	1.5	28	n	n
Cc1cc2c(s1)NC(=O)CN=C2c1cccs1	n	n	n	n	n	n
Cc1[nH]c2c(Cl)cccc2c1CCN	x	x	22	n	x	n
CCC(=Nc1ccc2c(c1)CCC2)c1c(O)n(C2CCCCC2)c(=O)[nH]c1=O	n	n	n	n	n	n
CC(=Nc1ccc2c(c1)CCC2)c1c(O)n(C2CCCCC2)c(=O)[nH]c1=O	n	n	n	n	n	37
COC(=O)C1=C(N)Oc2c(c(=O)oc3ccccc23)C1c1cccnc1 (stereo not drawn)	n	n	n	n	n	n
C=CCn1c(O)c(C(CC)=NC(C)c2ccccc2)c(=O)[nH]c1=O (stereo not drawn)	n	x	n	n	n	n
CC(C)OCCCNC(=O)c1c(N)n(CC2CCCO2)c2nc3ccccc3nc12 (stereo not drawn)	n	n	n	n	n	n
CCC(=O)O[C@@H]1[C@@H](OC(C)=O)[C@@]2(O)C(C[C@H](O)C2(C)C)[C@](C)(O)[C@H]2CC[C@@H]3[C@@H](O)[C@]12C[C@@]3(C)O (stereo partly drawn)	x	n	x	x	n	x
COc1ccc(CCNC(=O)c2c(N)n(CCN3CCOCC3)c3nc4ccccc4nc23)cc1OC	n	n	12	n	n	n
CCCCn1c(O)c(C(C)=NC(C)c2ccccc2)c(=O)[nH]c1=O (stereo not drawn)	-3.6	n	28	n	n	n
O=C1C2CCCN2C(c2ccccc2)N1c1ccccn1 (stereo not drawn)	n	n	n	n	n	n
CCCCn1c(O)c(C(CC)=NC(C)c2ccccc2)c(=O)[nH]c1=O (stereo not drawn)	-3.8	n	17	n	n	n
CCOC(=O)c1c(NC(=O)c2c(N)n(CCCOC)c3nc4ccccc4nc23)sc2c1CCCC2	n	n	11	n	4.0	n
COCCCn1c(N)c(C(=O)NCCC(C)C)c2nc3ccccc3nc21	n	2.7	18	n	1.6	n
CCCCn1c(O)c(C(CC)=Nc2ccc(OCC)cc2)c(=O)[nH]c1=O	n	n	n	n	n	n
CCCCCn1c(N)c(C(=O)NCCN2CCOCC2)c2nc3ccccc3nc21	n	n	30	n	n	n
SMILES	Pyk2 oligo antag	PTEN del growth	H69AR growth 86K	HUVEC inhibit	bCat KO growth	Fibroblast inh
CC(C)CCn1c(N)c(C(=O)OCC2CCCO2)c2nc3ccccc3nc21 (stereo not drawn)	n	n	20	n	n	n
N#Cc1cc2c(nc1SCC(=O)Nc1cc(Cl)ccc1Cl)C1CCN2CC1	n	0.7	1.8	5.5	1.1	7.1
CCN1/C(=C\C=C\C2=[N+](CC)c3ccccc3C2(C)C)C(C)(C)c2ccccc21	-3.4	1.1	0.2	22	1.1	8.7
CCCNC(=O)c1c(N)n(CC2CCCO2)c2nc3ccccc3nc12 (stereo not drawn)	n	n	n	n	n	n
CCCCc1ccc2[nH]cc(CCN)c2c1	n	n	14	n	n	n
CSc1ncc(Cl)c(C(=O)O)n1	n	n	x	x	n	x
O=C(c1ccccc1)c1cn(CC(=O)N2CCOCC2)c2ccccc12	n	n	n	n	n	n
Nc1ccccc1C(=O)OCC(=O)Nc1ccc(Br)cc1F	n	n	x	x	n	x
O=c1c2ccccc2nc(-c2cccs2)n1-c1ccccc1	n	n	x	x	n	x
Nc1c(C(=O)NCc2ccco2)c2nc3ccccc3nc2n1CCN1CCOCC1	n	n	39	n	n	n
O=C1CN=C(c2cccs2)c2c(sc3c2CCCC3)N1	n	n	21	n	n	n
C[N+]12CCC(CC1)C(C#N)(N1CCOCC1)C2 (stereo not drawn)	n	n	n	n	n	n
C/C(=N\NC(=S)Nc1ccccc1)c1c(O)n(C)c(=O)n(C)c1=O	x	n	x	x	n	x
CCOCCCn1c(N)c(C(=O)Nc2sc3c(c2C(=O)OC)CCCC3)c2nc3ccccc3nc21	n	n	x	x	n	x
O=c1c2ccccc2nc(N2CCCC2)n1-c1ccc(Cl)cc1	n	n	n	n	n	n
CN(C)CCN=Cc1c(O)n(-c2cccc3ccccc23)c(=O)[nH]c1=O	n	n	x	x	n	x
Nc1cccc(N=Cc2c(O)n(Cc3ccc(F)cc3)c(=O)[nH]c2=O)c1	n	n	x	x	n	x
COc1ccc(N=C(C)c2c(O)n(C3CCCCC3)c(=O)[nH]c2=O)c(OC)c1	-3.4	n	n	n	n	n
O=c1[nH]c(=S)n(CCC2=CCCCC2)c(O)c1C=NC1CCN(Cc2ccccc2)CC1	n	n	x	x	n	x
CCCCn1c(N)c(C(=O)OCC2CCCO2)c2nc3ccccc3nc21 (stereo not drawn)	n	n	n	n	n	n
CCCCn1c(O)c(C(CC)=Nc2ccc(OC)cc2OC)c(=O)[nH]c1=O	n	n	34	n	n	n
Clc1ccc(C(c2ccccc2)c2ncc[nH]2)cc1 (stereo not drawn)	x	n	x	x	n	x
Cc1ccsc1-c1nc(CSCC(=O)N2CCC3(CC2)OCCO3)c(C)o1	n	n	n	n	n	n
NCCc1c[nH]c2ccccc12	x	n	x	x	n	x
Brc1ccc2c(c1)C(OC1CN3CCC1CC3)c1ccccc1CS2 (stereo not drawn)	n	2.9	x	x	6.0	x
CCCCNC(=O)c1c(N)n(Cc2ccc3c(c2)OCO3)c2nc3ccccc3nc12	n	n	5.1	n	n	n
O=C(Nc1ccc(Cl)cc1)Nc1nccs1	n	n	29	n	n	n
CC(C)OC(=O)c1c(N)n(CC2CCCO2)c2nc3ccccc3nc12 (stereo not drawn)	n	n	34	n	n	x
